Common to all, as to assay type: functional
The test system of assay [1] is Mus musculus. In words: Effective dose in vivo, in mouse inoculated intraperitoneally with 5.80*10e7 CFU of erythromycin susceptible strain Staphylococcus aureus Smith. Conditions: ip. In short, it runs like this: (§1)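 Mouse protection test: mice were infected intraperitoneally with erythromycin-susceptible S. aureus Smith or S. pneumoniae IID553. Compounds were given orally 1 h after inoculation.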

For assay [2], the system named is Streptococcus pneumoniae. In words: In vitro minimum inhibitory concentration for antibacterial activity against erythromycin susceptible strain Streptococcus pneumoniae IID553.
Assay [3] relates to Streptococcus pneumoniae. In words: In vitro minimum inhibitory concentration for antibacterial activity against Streptococcus pneumoniae 210 (efflux-resistant strain encoded by the mef(A) gene). In short, it runs like this:
(§2)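 Agar dilution MIC determined by the Japan Society of Chemotherapy standard method for aerobic bacteria.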

For assay [4], the system named is Streptococcus pneumoniae. In words: In vitro minimum inhibitory concentration for antibacterial activity against Streptococcus pneumoniae 211 (MLSb-resistant strain encoded by the erm(B) gene). The method in brief:
as §2

For assay [5], the system named is Staphylococcus aureus. Nature of the assay: In vitro minimum inhibitory concentration for antibacterial activity against Staphylococcus aureus SR138 (constitutively MLSb-resistant strain encoded by the erm(A) gene). In short, it runs like this:
as §2

Assay [6] concerns Streptococcus pneumoniae. In words: In vitro minimum inhibitory concentration for antibacterial activity against erythromycin-susceptible strain Streptococcus pneumoniae IID553. The method in brief: (§3)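 MIC by agar dilution following the Japan Society of Chemotherapy standard method for aerobic bacteria. S. aureus 209P-JC and S. pneumoniae IID553 are erythromycin-susceptible strains.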

Assay [7] deals with Staphylococcus aureus. Nature of the assay: In vitro minimum inhibitory concentration for antibacterial activity against erythromycin susceptible strain Staphylococcus aureus Smith.
The test system of assay [8] is Staphylococcus aureus. Nature of the assay: In vitro minimum inhibitory concentration for antibacterial activity against erythromycin-susceptible strain Staphylococcus aureus […]. In short, it runs like this: as §3
For assay [9], the system named is Haemophilus influenzae. In words: In vitro minimum inhibitory concentration for antibacterial activity against Haemophilus influenzae ATCC 43095 (ampicillin-susceptible strain that does not produce beta-lactamase). In short, it runs like this:
as §2

Assay [10] deals with Haemophilus influenzae. Nature of the assay: In vitro minimum inhibitory concentration for antibacterial activity against Haemophilus influenzae ATCC 33533 (ampicillin-resistant strain that produces beta-lactamase). The method in brief: as §2
Assay [11] concerns Mus musculus. Nature of the assay: Effective dose in vivo, in mouse inoculated intraperitoneally with 1.47*10e3 CFU of erythromycin susceptible strain Streptococcus pneumoniae IID553. Conditions: ip. In short, it runs like this:
as §1

In assay [12] the test system is Staphylococcus aureus. Nature of the assay: In vitro minimum inhibitory concentration for antibacterial activity against Staphylococcus aureus B1 (inducibly MLSb-resistant strain encoded by the erm(C) gene). In short, it runs like this:
as §2

In brackets after ≈: the same amount, converted by molar mass.

As to `CC[C@H]1OC(=O)[C@H](C)[C@@H](OC(=O)Cc2cccnc2)[C@H](C)[C@@H](OC2O[C@H](C)C[C@H](N(C)C)[C@H]2O)[C@@](C)(OC)C[C@@H](C)C(=O)[C@H](C)[C@H]2NC(=O)O[C@@]21C` (some centres not stated), the median effective dose (ED50) in assay [1] was determined as 6.99 mg/kg; in [11] it was 17.5 mg/kg. In addition, the MIC in assay [2] was 0.05 µg/mL (≈ 0.0681 µM); in assay [3], 0.1 µg/mL (≈ 0.136 µM); in assay [4] it was over 100 µg/mL; in [5], over 100 µg/mL; in [6] it was 0.05 µg/mL (≈ 0.0681 µM); in assay [7], 0.2 µg/mL (≈ 0.273 µM). In addition, the MIC worked out at 0.05 µg/mL (≈ 0.0681 µM) in [8], 3.13 µg/mL (≈ 4.26 µM) in assay [9], 3.13 µg/mL (≈ 4.26 µM) in assay [10] and 0.39 µg/mL (≈ 0.531 µM) in [12].
In the case of `CC[C@H]1OC(=O)[C@H](C)[C@@H](OC(=O)Cc2cccnc2)[C@H](C)[C@@H](OC2O[C@H](C)C[C@H](N(C)C)[C@H]2O)[C@@](C)(OC)C[C@@H](C)C(=O)[C@H](C)[C@H]2OC(=O)O[C@@]21C` (some centres not stated), the ED50 in [1] is 17.5 mg/kg; in assay [11] it was 51.1 mg/kg. The MIC in assay [2] is 0.05 µg/mL (≈ 0.068 µM); in assay [3], 0.2 µg/mL (≈ 0.272 µM); in assay [4], over 100 µg/mL; in assay [5] it was over 100 µg/mL; in assay [6], 0.05 µg/mL (≈ 0.068 µM); in assay [7], 0.2 µg/mL (≈ 0.272 µM). Moreover, the MIC in assay [8] is 0.2 µg/mL (≈ 0.272 µM); in assay [9], 3.13 µg/mL (≈ 4.26 µM); in assay [10], 3.13 µg/mL (≈ 4.26 µM); in [12], 0.39 µg/mL (≈ 0.531 µM).
In the case of `CC[C@H]1OC(=O)[C@H](C)[C@@H](OC(=O)Cc2cccnc2)[C@H](C)[C@@H](OC2O[C@H](C)C[C@H](N(C)C)[C@H]2O)[C@@](C)(O)C[C@@H](C)[C@H](O)[C@H](C)[C@@H](O)[C@]1(C)O` (some centres not stated), the MIC in assay [3] is 0.78 µg/mL (≈ 1.12 µM); in assay [4], over 100 µg/mL; in assay [5] it was over 100 µg/mL; in assay [6], 0.78 µg/mL (≈ 1.12 µM); in assay [8], 3.13 µg/mL (≈ 4.49 µM); in assay [9], 12.5 µg/mL (≈ 17.9 µM). The MIC in assay [10] stood at 12.5 µg/mL (≈ 17.9 µM); in [12], 6.25 µg/mL (≈ 8.97 µM).
Consider `CC[C@H]1OC(=O)[C@H](C)[C@@H](OC2C[C@@](C)(OC)[C@@H](O)[C@H](C)O2)[C@H](C)[C@@H](OC2O[C@H](C)C[C@H](N(C)C)[C@H]2O)[C@@]2(C)C[C@@H](C)[C@H](OC(=O)O2)[C@H](C)[C@H]2OC(=O)O[C@@]21C` (some centres not stated), for which the MIC in [3] was 0.39 µg/mL (≈ 0.495 µM); in assay [4], over 100 µg/mL; in assay [5], over 100 µg/mL; in assay [6] it was 0.1 µg/mL (≈ 0.127 µM); in [8] it was 0.1 µg/mL (≈ 0.127 µM); in [9], 1.56 µg/mL (≈ 1.98 µM). Moreover, the MIC in [10] is 1.56 µg/mL (≈ 1.98 µM); in [12], over 100 µg/mL.
Turning to `CC[C@H]1OC(=O)[C@H](C)[C@@H](OC(=O)Cc2ccccn2)[C@H](C)[C@@H](OC2O[C@H](C)C[C@H](N(C)C)[C@H]2O)[C@@](C)(OC)C[C@@H](C)C(=O)[C@H](C)[C@@H](O)[C@]1(C)O` (some centres not stated), the MIC in assay [3] was 0.39 µg/mL (≈ 0.55 µM); in [4], over 100 µg/mL; in assay [5], over 100 µg/mL; in assay [6] it was 0.39 µg/mL (≈ 0.55 µM); in [8], 1.56 µg/mL (≈ 2.2 µM); in assay [9], 50 µg/mL (≈ 70.5 µM). Further, the results for the MIC in [10] and in [12] were 25 µg/mL (≈ 35.3 µM) and 1.56 µg/mL (≈ 2.2 µM), respectively.
As to `CC[C@H]1OC(=O)[C@H](C)[C@@H](OC(=O)Cc2ccccn2)[C@H](C)[C@@H](OC2O[C@H](C)C[C@H](N(C)C)[C@H]2O)[C@@]2(C)C[C@@H](C)[C@H](OC(=O)O2)[C@H](C)[C@H]2OC(=O)O[C@@]21C` (some centres not stated), the MIC is 0.2 µg/mL (≈ 0.267 µM) in assay [3]; 100 µg/mL (≈ 134 µM) in assay [4]; over 100 µg/mL in [5]; 0.05 µg/mL (≈ 0.0668 µM) in [6]; 0.2 µg/mL (≈ 0.267 µM) in [8]; 6.25 µg/mL (≈ 8.35 µM) in assay [9]. In addition, the MIC worked out at 6.25 µg/mL (≈ 8.35 µM) in assay [10] and 0.78 µg/mL (≈ 1.04 µM) in [12].
In the case of `CC[C@H]1OC(=O)[C@H](C)[C@@H](OC(=O)Cc2ccc(OC)cc2)[C@H](C)[C@@H](OC2O[C@H](C)C[C@H](N(C)C)[C@H]2O)[C@@](C)(OC)C[C@@H](C)C(=O)[C@H](C)[C@@H](O)[C@]1(C)O` (some centres not stated), the MIC in assay [3] is 0.78 µg/mL (≈ 1.06 µM); in assay [4], over 100 µg/mL; in assay [5], over 100 µg/mL; in assay [6], 0.78 µg/mL (≈ 1.06 µM); in [8], 1.56 µg/mL (≈ 2.11 µM); in assay [9], 100 µg/mL (≈ 136 µM). In addition, the MIC in assay [10] is 50 µg/mL (≈ 67.8 µM); in assay [12], 12.5 µg/mL (≈ 16.9 µM).
In the case of `CC[C@H]1OC(=O)[C@H](C)[C@@H](OC(=O)CCc2cccc(OC)c2)[C@H](C)[C@@H](OC2O[C@H](C)C[C@H](N(C)C)[C@H]2O)[C@@](C)(OC)C[C@@H](C)C(=O)[C@H](C)[C@@H](O)[C@]1(C)O` (some centres not stated), the MIC was 0.78 µg/mL (≈ 1.04 µM) in assay [3]; over 100 µg/mL in [4]; over 100 µg/mL in assay [5]; 0.78 µg/mL (≈ 1.04 µM) in assay [6]; 3.13 µg/mL (≈ 4.16 µM) in [8]; 100 µg/mL (≈ 133 µM) in assay [9]. The MIC in [10] amounted to 100 µg/mL (≈ 133 µM); in assay [12], 3.13 µg/mL (≈ 4.16 µM).
Regarding `CC[C@H]1OC(=O)[C@H](C)[C@@H](OC(=O)Cc2ccc([N+](=O)[O-])cc2)[C@H](C)[C@@H](O[C@@H]2O[C@H](C)C[C@H](N(C)C)[C@H]2O)[C@@](C)(OC)C[C@@H](C)C(=O)[C@H](C)[C@@H](O)[C@]1(C)O`, the MIC in [2] was 0.1 µg/mL (≈ 0.133 µM); in assay [3] it was 0.2 µg/mL (≈ 0.266 µM); in assay [4] it was over 100 µg/mL; in assay [5], over 100 µg/mL; in assay [6], 0.2 µg/mL (≈ 0.266 µM); in assay [7] it was 0.39 µg/mL (≈ 0.518 µM). The MIC in [8] came out at 0.2 µg/mL (≈ 0.266 µM); in assay [9], 50 µg/mL (≈ 66.4 µM); in [10], 50 µg/mL (≈ 66.4 µM); in assay [12] it was 0.39 µg/mL (≈ 0.518 µM). This compound returned an ED50 in assay [11] of 39.1 mg/kg.
`CC[C@H]1OC(=O)[C@H](C)[C@@H](OC(=O)Cc2cccnc2)[C@H](C)[C@@H](OC2O[C@H](C)C[C@H](N(C)C)[C@H]2O)[C@@](C)(O)C[C@@H](C)C(=O)[C@H](C)[C@H]2OC(=O)O[C@@]21C` (some centres not stated): the MIC in [3] was 0.2 µg/mL (≈ 0.277 µM); in assay [4], over 100 µg/mL; in assay [5], over 100 µg/mL; in assay [6], 0.05 µg/mL (≈ 0.0694 µM); in assay [8], 0.2 µg/mL (≈ 0.277 µM); in [9], 3.13 µg/mL (≈ 4.34 µM). In addition, the figures for the MIC in assay [10] and in assay [12] were 3.13 µg/mL (≈ 4.34 µM) and 0.39 µg/mL (≈ 0.541 µM), respectively.
For the compound `CC[C@H]1OC(=O)[C@H](C)[C@@H](OC(=O)Cc2cccc([N+](=O)[O-])c2)[C@H](C)[C@@H](OC2O[C@H](C)C[C@H](N(C)C)[C@H]2O)[C@@](C)(OC)C[C@@H](C)C(=O)[C@H](C)[C@@H](O)[C@]1(C)O` (some centres not stated), the MIC was 0.2 µg/mL (≈ 0.266 µM) in [3]; over 100 µg/mL in assay [4]; over 100 µg/mL in [5]; 0.1 µg/mL (≈ 0.133 µM) in assay [6]; 0.2 µg/mL (≈ 0.266 µM) in assay [8]; 25 µg/mL (≈ 33.2 µM) in [9]. The figures for the MIC in [10] and in [12] were 25 µg/mL (≈ 33.2 µM) and 0.78 µg/mL (≈ 1.04 µM), respectively.
Take `CC[C@H]1OC(=O)[C@H](C)[C@@H](OC(=O)Cc2cccnc2)[C@H](C)[C@@H](OC2O[C@H](C)C[C@H](N(C)C)[C@H]2O)[C@@](C)(O)C[C@@H](C)CN(C)[C@H](C)[C@@H](O)[C@]1(C)O` (some centres not stated): the MIC in assay [3] was 0.78 µg/mL (≈ 1.1 µM); in assay [4], over 100 µg/mL; in [5] it was over 100 µg/mL; in assay [6], 0.78 µg/mL (≈ 1.1 µM); in assay [8], 3.13 µg/mL (≈ 4.41 µM); in assay [9] it was 1.56 µg/mL (≈ 2.2 µM). Also, the MIC in [10] came out at 1.56 µg/mL (≈ 2.2 µM); in [12], 6.25 µg/mL (≈ 8.8 µM).

What is called ED50 is the midpoint of the dose-response relation. Low values mean greater potency, high ones weaker potency.

Source of the values: ChEMBL document CHEMBL1145811, “Synthesis and antibacterial activity of a novel series of acylides: 3-O-(3-pyridyl)acetylerythromycin A derivatives” (J Med Chem, 2003).
